Measurements reported in the EternaBench riboswitch data.

Test system: MS2 coat protein
Assay: apparent Kd, MS2 coat protein; higher = weaker binding; RNA-MaP array; FMN 200 µM where present
Procedure, shortened: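 Green signal from SNAP-549-labelled MS2 coat protein was normalised to red-channel RNA signal and to the median Fmax of control clusters. The protein was titrated from 0.7 or 1.5 nM, doubling to 3 µM, without and then with constant ligand, over designs transcribed by stalled E. coli RNA polymerase on Illumina sequencing-chip clusters, in 100 mM Tris-HCl pH 7.5, 80 mM KCl, 4 mM MgCl2, BSA, DTT, yeast tRNA and Tween-20. The apparent Kd is the median of filtered per-cluster binding-curve fits.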

[1] = designed as: OFF switch for flavin mononucleotide, no ligand
[2] = ligand present: flavin mononucleotide, designed as: OFF switch for flavin mononucleotide
[3] = designed as: ON switch for flavin mononucleotide, no ligand
[4] = ligand present: flavin mononucleotide, designed as: ON switch for flavin mononucleotide

| Sequence | apparent Kd [1] | apparent Kd [2] | apparent Kd [3] | apparent Kd [4] |
| --- | --- | --- | --- | --- |
| GCUCUGUCAGGAUAUCAGGCUGACGGAACUUGGCUGUUAGAUGAGAAGGGACAUGAGGAUCACCCAUGUAAAAU | 0.0338 µM | 0.0348 µM | – | – |
| CAUGUGUUAGGAUAUGCACCGAUCUCCGAAAGGAGAUCGGUGCAGAAGGAACAUGAGGAUCACCCAUGUUGAUG | 0.0399 µM | 0.14 µM | – | – |
| UCGAGGUCAGGAUAUACAUGAGGAUCACCCAUGUUGAGAUAAGGUAGGAAAAGAGUAGGUAGAAGGGACGAGAG | 0.0276 µM | 0.0309 µM | – | – |
| AACGAGCAGUAGAAGGCAUGUCUACGGACAUGAGGAUCACCCAUGUUGUGACUCCGAAAGGAGCGUGAGGAUAUACUGCUCAAA | – | – | 0.0919 µM | 0.0143 µM |
| AAAGUGCAAGGAUAUAUAUGAAAAGUUACGAAAGUAACAAAACAUGAGGAUCACCCAUGUAGAAGGUGCACAAA | 0.0278 µM | 0.0244 µM | – | – |
| UAAUAUUUAUGAUAUUAUUACAUUAGAAGGCUAUACAUGUGGAUACAUGAGGAUCACCCAUGUAUAGAGGAUAUAGACAUAUAU | 0.357 µM | 0.537 µM | – | – |
| UUUUAACAUGAGGAUCACCCAUGUGAGGAUAUCGUUUUUUAUAUUAAUAUUAAUAAAACGAGAAGGCACAUUUU | 0.137 µM | 0.15 µM | – | – |
| UUUCGGCUCGAGAAGGUCUAUCGACAUGAGGAUCACCCAUGUUGCCAUGGAAGGAUAUCGAAGGCAGCACGGGAAAUAGUCCGG | – | – | 0.185 µM | 0.0533 µM |
| UAUUCGUUCUAGAAGGUGCAUUUGUUAAACAUGCAAGGAUAUAGACAUGAGGAUCACCCAUGUCUAUGAGACAUCGGCCUCCUU | 0.00715 µM | 0.0249 µM | – | – |
| CGUGCGUAUGUGAGGAUAUGCUGGUCCUUGGAUCAGCAGAAGGCACAUGAGGAUCACCCAUGUGGUGUCGUACA | 0.273 µM | 0.0201 µM | – | – |
| AGUCAUACAGGAUAUACAUGAGGAUCACCCAUGUAUAUCCAAAAAAAAUGAUCCUCAUGUAGAAGGGUAUGACA | 0.0159 µM | 0.0105 µM | – | – |
| GCGGUAUUGUAAGGAUAUACUCUGUGAUGAAGAGUAGAAGGUACUUACAUGAGGAUCACCCAUGUUUAACGUGAAAAUUACCGC | – | – | 0.0265 µM | 0.0167 µM |
| CCUCCCUGAGGAUAUCCACCCUCAUACAUGAGGAUCACCCAUGUUCAUCCGUGGCUACCCGGAGAAGGCAGCUCUC | 0.0449 µM | 0.0418 µM | – | – |
| CAAGGCGGUGAAGGAUAUACACGGGCGUUGCCAAACAUGAGGAUCACCCAUGUAGAAGGUCACCCUGAGAAGGCUUUAUGCCAU | 0.382 µM | 0.0452 µM | – | – |
| GCGUAACAUGAGGAUCACCCAUGUGCCCGAGAAUUCGGGCCGAGAAGGGUGACCGGACGUAUGGCACAGGAUAUCGACGUUUUG | – | – | 0.0336 µM | 0.0484 µM |
| UUUUUACAUGAGGAUCACCCAUGUCAGGAUAUUCUUAUAUUUUAUUAUUUUAUUUUUUGAAGAAGGGACUAUUA | 0.118 µM | 0.0704 µM | – | – |
| GUACGUGGACAGAAGGUGACAUGAGGAUCACCCAUGUUAGUUGAGGUACCAGCGAUCUGCGUGAUUGAGGAUAUGUCUGCGGGC | 0.0119 µM | 0.0138 µM | – | – |
| GGAUGACAAAGUCAUCCAAUACGAACAUGAGGAUCACCCAUGUAGGAUAUGCUACUCAAAGAGUAGCAGAAGGACAUGUGCCUU | 0.0338 µM | 0.252 µM | – | – |
| UUCGCUAAGGUGUAGCGAGACUUGCAAGAAGGGUGAUGCACAUGAGGAUCACCCAUGUAAGCCUUACAGGAUAUUGCUUGCCGA | – | – | 0.6 µM | 0.22 µM |
| CCGGAAAUGCAGGAUAUCGUAUCGGAAACGAUACGAGAAGGGUAUACAUGAGGAUCACCCAUGUGUCCUACCGG | 0.0226 µM | 0.0214 µM | – | – |
| UGGUACAUCGGAGGAUAUCAUGUGUAAACAUGAGGAUCACCCAUGUCGUACGAGAGUACGGAGAUUGAGAAGGCCGAUGUACCU | – | – | 0.0887 µM | 0.0165 µM |
| CGGGAAGUCGUAGGAUAUGGUGAUGUACAUGAGGAUCACCCAUGUCCGUCUUCUCUCACAAGAUGCCAGAAGGACGACCUCCGG | – | – | 0.77 µM | 0.0978 µM |
| AUGCUAUACGAAGGAUAUGGUUACAUGAGGAUCACCCAUGUAAUUCUUGUGAUCUUGUUUAAGUUCCAGAAGGUCGUAUAGCUA | 0.0291 µM | 0.0882 µM | – | – |
| AAAAGGCUAGGAUAUACAUGAGGAUCACCCAUGUGUACUGGACAUGCGGUAUGCGGAUGUAGAAGGAGUAUAAA | 0.0234 µM | 0.0624 µM | – | – |
| UCAAGUAUGUAGGAUAUCGAUGUCUGCGGACAUCGAGAAGGACGUACAUGAGGAUCACCCAUGUAACUUGCAUG | 0.107 µM | 0.0794 µM | – | – |
| AAAAAACAAGGAUAUACGUAUGAGGAUUGUCUUAAUUUUUGACAUGAGGAUCACCCAUGUAGAAGGUGUUAAAA | 0.12 µM | 0.126 µM | – | – |
| GGAGCUCCUGACAUGAGGAUCACCCAUGUUCACUUAUUAAAUCAGGAUAUCCUCUCGAAACGAGAGGAGAAGGGAUAUGCUCCU | – | – | 0.00758 µM | 0.00704 µM |
